Compound activity: PubChem BioAssay, several laboratories
FXIIa inh 1536: blocks human coagulation factor XIIa protease activity. P00748. purified FXIIa, Boc-QGR-AMC fluorogenic substrate, 2 h. inhibition, % at 5 µM. 220,000 tested, 0.3% active. AID 800; in the data active means inhibition above about 40%
Target sequence (P00748 20-372 limits assumed): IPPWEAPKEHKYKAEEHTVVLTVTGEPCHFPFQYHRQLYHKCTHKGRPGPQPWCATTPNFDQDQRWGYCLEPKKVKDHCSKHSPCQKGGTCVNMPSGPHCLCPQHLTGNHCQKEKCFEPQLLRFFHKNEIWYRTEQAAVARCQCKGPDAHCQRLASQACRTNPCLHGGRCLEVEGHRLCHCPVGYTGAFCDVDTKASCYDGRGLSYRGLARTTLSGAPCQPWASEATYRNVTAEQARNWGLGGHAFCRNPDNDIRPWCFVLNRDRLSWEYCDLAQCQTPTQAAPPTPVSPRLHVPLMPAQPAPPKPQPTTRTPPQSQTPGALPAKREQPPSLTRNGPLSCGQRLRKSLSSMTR
Target sequence (P00748 373-615 limits assumed): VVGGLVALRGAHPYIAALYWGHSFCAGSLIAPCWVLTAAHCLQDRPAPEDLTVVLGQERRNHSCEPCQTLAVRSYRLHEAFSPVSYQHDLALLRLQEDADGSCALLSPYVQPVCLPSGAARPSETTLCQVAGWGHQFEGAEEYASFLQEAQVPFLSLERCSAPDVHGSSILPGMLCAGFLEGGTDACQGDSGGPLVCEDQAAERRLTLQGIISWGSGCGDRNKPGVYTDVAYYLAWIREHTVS
thrombin 1536: inhibitors of human thrombin; P00734; inhibition, % at 5 µM; AID 1046; alpha-thrombin, Boc-VPR-AMC fluorogenic substrate cleavage; 220,000 tested, 0.26% active;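 active means inhibition at or above 40%; inactive means inhibition below 40%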
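Test system: human alpha-thrombin; medium: pH 7.5 Tris-saline with Tween 20; times: reaction at room temperature; signal: AMC fluorescence at 355 nm excitation and 460 nm emission; also added: Boc-VPR-AMC substrate, 15 µM final; dosing: one concentration per compound, 5 µM, with 0.2% DMSO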
FXIa inh 1536: inhibitors of human coagulation factor XIa; 220,000 tested, 0.14% active; P03951; purified FXIa, Boc-Glu-Ala-Arg-AMC fluorogenic substrate; inhibition, % at 5 µM;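 active means inhibition of at least 40%; inactive means inhibition below 40%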;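 further: fluorescence of freed AMC excited at 355 nm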
KLK5 inh: blocks human kallikrein 5 protease activity. Q9Y337. recombinant hK5, fluorogenic AMC substrate cleavage. inhibition, % at 5 µM. 210,000 tested, 0.59% active. AID 873;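 active means inhibition of 40% or more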
Furin inh: human furin inhibition | P09958 | purified furin, fluorogenic substrate cleavage | inhibition, % at 20 µM or 30 µM | 220,000 tested, 0.061% active | AID 463115; in the data active means inhibition above about 25%
A number is an active result; n = inactive; x = not tested or not shown. A selection: hits, their analogues and other compounds. The true share with any hit is near 1.1%.

SMILES	FXIIa inh 1536	thrombin 1536	FXIa inh 1536	KLK5 inh	Furin inh
Clc1cc2c(nn1)Nc1ccccc1S2	n	n	n	n	n
CC(C)c1csc(CN2CCCC(CCC(=O)NCc3ccccc3F)C2)n1 (stereo not given)	n	n	50	n	n
NS(=O)(=O)c1ccc(NNC(=O)c2sccc2Cl)cc1	41	n	n	n	n
COC(=O)c1ccc(C2NC(=O)c3c(sc(C)c3C)N2)cc1 (stereo not given)	n	n	n	n	n
C=CCOC(=O)C1=C(C)Nc2[nH]c(=O)[nH]c(=O)c2C1c1ccccc1 (stereo not given)	n	n	67	n	n
O=C(NNc1cc(Cl)ccc1Cl)c1c(F)cccc1Cl	42	n	n	n	n
Cc1ccc(S(=O)(=O)n2nc(C)cc2C)cc1	n	n	n	43.0	n
CN(c1ccccc1)S(=O)(=O)c1ccc(NC(=S)NC(=O)c2ccccc2)cc1	95	n	n	n	n
CCCC(=O)n1nc(-c2ccc(Cl)cc2)nc1SC	n	52	n	n	n
CCOC(=O)n1c(=O)n(Cc2c(Cl)cccc2Cl)c2ccccc21	n	n	n	42	n
CCOC(=O)n1c(=O)n(Cc2ccccc2)c2ccccc21	n	n	n	n	n
CCC12CN3CC(CC)(CN(C1)C3c1ccc([N+](=O)[O-])o1)C2=O (stereo not given)	n	n	n	n	n
CCCC(=O)Nc1c(-c2ccccc2)c(=O)c(C)nn1-c1ccc(C)cc1	n	n	n	n	n
CCCC(C)C(=O)Nc1ccc(F)c(Cl)c1 (stereo not given)	n	62.3	n	n	n
CN1CCN(c2ccccc2NC(=O)c2cccc(OCc3ccccc3)c2)CC1	n	n	n	n	35
CC(C)Cn1c(/C=C/c2ccco2)nc2ccccc21	n	n	n	n	n
CN(C)c1ccc(C(=S)N2CCCCCC2)cc1	n	n	n	n	n
O=C(CN1CCN(S(=O)(=O)c2ccc(Cl)s2)CC1)N1CCOCC1	n	n	n	n	n
O=C(Nc1ccc(Cl)cc1)Nc1ccccc1C(=O)NCc1ccco1	n	n	104	51	n
CC(=O)NS(=O)(=O)c1ccc(NS(=O)(=O)c2ccccc2[N+](=O)[O-])cc1	n	n	n	n	n
CC(C)Cn1c(-c2ccccc2)nc2ccccc2c1=O	42	n	n	n	n
Cc1ccc(C)c(NC(=O)CCCCCCCCCCC2COCCO2)c1 (stereo not given)	n	n	n	n	n
CCC(C)[C@@H](NC(=O)OC(C)(C)C)c1nnc(S(=O)(=O)Cc2cccc(C)c2)o1 (stereo not given in full)	n	51	n	n	n
CCn1nc(CC(=O)O)c2ccccc2c1=O	n	n	66	n	n
O=C(c1ccc(-c2ccc([N+](=O)[O-])cc2)o1)N1CCCCC1	n	60.6	n	n	n
SMILES	FXIIa inh 1536	thrombin 1536	FXIa inh 1536	KLK5 inh	Furin inh
O=C(Nc1nc(-c2cccs2)cs1)c1ccc(Cl)cc1	n	75.0	43.3	n	n
Cc1ccc(OCc2n[nH]c(=S)n2N)cc1C	n	101	n	n	n
COc1ccc2nc(SCC(=O)N3CCN(c4ccc(F)cc4)CC3)c(C#N)cc2c1	n	n	n	n	n
CC(C)CC(COCc1ccc(Cl)cc1)N1CCN(C(=O)c2ccc(Cl)cc2Cl)CCC1=O (stereo not given)	n	n	n	n	n
CC(=O)c1sc(NC(=O)COc2ccc(Cl)cc2C)nc1C	71.4	n	n	59.5	n
COc1cc(C)c(S(=O)(=O)NCc2cccs2)cc1C	108.3	n	n	n	n
O=C(Nc1cccc(C(F)(F)F)c1)N1CCN(C(=O)Nc2cccc(C(F)(F)F)c2)CC1	n	n	n	54.7	n
Cc1ccc(S(=O)(=O)N2CCN(Cc3cc(C(C)C)ccc3O)CC2)cc1	43	n	n	n	n
CC1CCc2sc(C(=O)OCC(=O)NCc3ccc(F)cc3)cc2C1 (stereo not given)	n	n	n	n	n
COc1ccc(NC(=O)c2cccc(S(=O)(=O)Nc3ccc(Br)cc3)c2)cn1	n	n	n	40	n
Cc1nn(CC(=O)c2cccc(Cl)c2)c(C)c1[N+](=O)[O-]	n	n	n	n	n
COc1ccc(Cl)cc1N1C(=O)CC(Sc2ccccc2N)C1=O (stereo not given)	n	n	n	n	n
CC(O)C(=O)N/N=C/c1cccc2ccccc12 (stereo not given)	n	47.5	n	41.3	n
O=C(CN1CCN(c2ccccn2)CC1)Nc1ccccc1	n	n	n	n	n
CCOc1ccccc1-n1nnnc1SCC(=O)OC	n	n	n	n	n
O=C1CC(N2CCC(c3nc4ccccc4o3)CC2)C(=O)N1Cc1cccs1 (stereo not given)	n	n	n	n	27
CCC(C(=O)OCn1nnc2ccccc2c1=O)c1ccccc1 (stereo not given)	n	n	n	n	n
COCCNC(=O)Cn1nc(C)c([N+](=O)[O-])c1C	n	n	n	n	n
O=[N+]([O-])c1ccc(C2Nc3cccc4cccc(c34)N2)cc1	n	n	n	63	n
CC(NC(=O)c1ccc2c(c1)OCCO2)c1ccc(S(N)(=O)=O)cc1 (stereo not given)	n	n	n	n	n
CCC(=O)n1nc(-c2ccc(Cl)cc2)nc1SC	n	57	n	n	n
O=C(N/N=C/c1cccc2cccnc12)c1ccccc1O	n	n	n	n	n
CC1(C)C2CCC(C2)C1(C)N=C1OC(CCl)CS1 (stereo not given)	n	n	52.5	51.9	n
O=C(CCCc1nc2ccccc2s1)NC(c1ccccc1)c1ccccc1	n	n	n	n	n
CC(=O)N1CCc2c(sc(NC(=O)C3CC3)c2-c2nc3ccccc3s2)C1	51	n	n	n	n
SMILES	FXIIa inh 1536	thrombin 1536	FXIa inh 1536	KLK5 inh	Furin inh
Cc1onc(-c2ccccc2)c1C(=O)N(Cc1ccco1)Cc1cccs1	n	n	40.0	n	n
O=C(O/N=C1\C(=O)N(c2ccccc2)c2ccccc21)C1CC1	n	n	n	n	n
CC1CC(=O)Nc2ccccc2N1C(=O)Nc1ccc(F)cc1 (stereo not given)	n	n	n	55.0	n
COc1cc(NC2=CC(=O)CC(C)(C)C2)cc(OC)c1	n	n	n	n	n
Cc1ccc(NC(=S)Nc2ccc3cn[nH]c3c2)cc1C	n	n	n	n	n
COC(=O)CSc1nnnn1-c1ccccc1	n	n	n	n	n
CCOC(=O)c1ccccc1Oc1c(F)c(F)nc(NCCO)c1F	n	42	n	42	n
CCOC(=O)N1CCN(C(=O)c2ccccc2NC(=O)c2ccc(F)cc2)CC1	n	n	n	58	n
O=C(c1ccc(-c2ccc(Cl)cc2)o1)N1CCN(c2ccc([N+](=O)[O-])cc2Cl)CC1	n	n	n	n	n
CCOC(=O)Cn1cncc1-c1ccc([N+](=O)[O-])cc1	n	n	n	n	n
Cc1ccc(C2=NOC(C)(c3nnc(-c4ccc(Cl)cc4)o3)C2)cc1 (stereo not given)	n	n	n	n	n
N#C/C(=C\c1ccc(OCC(N)=O)cc1)c1ccccc1	n	n	n	n	n
COc1ccc(NC(=O)Nc2cccnc2)c(OC)c1	n	n	n	x	n
CC(C)(C)OC(=O)N[C@@H](Cc1ccccc1)c1nnc(S(=O)(=O)Cc2ccccc2)o1	n	n	n	n	n
O=C(Nc1nc(-c2cccs2)cs1)c1ccco1	n	61.8	n	n	n
